Assay results from ChEMBL document CHEMBL1122456, “Structure-activity relationships for activation of adenylate cyclase by the diterpene forskolin and its derivatives” (J Med Chem, 1983).
pEC50: −log10 of the molar value.

What was measured:
Assay type in all cases: functional
Cavia porcellus = species: Cavia porcellus; assay: Percent conversion of total labeled nucleotides to cyclic AMP, determined in guinea pig cerebral cortical vesicular entities at 200 uM concentration
Summary of the method: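 Gray-matter cortex slices from male NIH guinea pigs (300 g) homogenized in O2/CO2-gassed KRB, pH 7.4. The 1000g pellet was labeled with [3H]adenine for 30 min at 37 °C, washed, post-incubated 15 min at 37 °C, and aliquoted. Aliquots were equilibrated 10 min at 37 °C, then given compound at 200 μM for 10 min at 30 °C and stopped with TCA. Read-out is labeled cAMP as percent of total labeled adenine nucleotides, reported as mean ± SEM.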

Rattus norvegicus = species: Rattus norvegicus; assay: Concentration required to activate rat cerebral cortical adenylate cyclase activity elicited by 200 uM forskolin
Summary of the method: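 Fresh crude cortical membranes from male Sprague-Dawley rats (150-175 g). Incubated in 50 mM Tris-HCl pH 7.5 with 1.0 mM IBMX, 5 mM MgCl2, 0.1 mM ATP plus [α-32P]ATP, 0.2 mM EGTA, and a creatine phosphate/creatine kinase regenerating system. About 100 μg protein per assay, 30 °C for 10 min, stopped with TCA, [32P]cAMP isolated. Run in triplicate. EC50 taken from ≥2 curves over 0.01–200 μM. Where full activation was not reached, EC50 is the concentration giving 50% of the maximal activity with 200 μM forskolin.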

Oryctolagus cuniculus = species: Oryctolagus cuniculus; assay: Percent stimulation of adenylate cyclase determined in rabbit heart membranes at 5 uM of compound as compared to 5 uM of forskolin; conditions: Membrane

Row | pEC50 (Rattus norvegicus) | Stimulation (Oryctolagus cuniculus) | SMILES | Conversion (Cavia porcellus)
1 | < 4.60 | 31% | C=C[C@@]1(C)CC(=O)[C@@]2(O)[C@H](O1)C(OC(=O)c1cc(OC)c(OC)c(OC)c1)C(O)[C@H]1C(C)(C)CC[C@H](O)C12C (some centres undefined) | 0.26%
2 | – | 1% | C=C[C@@]1(C)CC(=O)[C@H]2[C@H](O1)C(OC(C)=O)C(O)[C@H]1C(C)(C)CCCC21C (some centres undefined) | 0.18%
3 | 3.70 | 47% | C=C[C@@]1(C)CC(=O)[C@@]2(O)[C@H](O1)C(OC(C)=O)C(O)[C@H]1C(C)(C)CCC(=O)C12C (some centres undefined) | 0.76%
4 | 5.10 | 100% | C=C[C@@]1(C)CC(=O)[C@@]2(O)[C@H](O1)C(OC(C)=O)C(O)[C@H]1C(C)(C)CC[C@H](O)C12C (some centres undefined) | 4.4%
5 | < 3.70 | 28% | C=C[C@@]1(C)CC(=O)[C@@]23OS(=O)O[C@H]4CCC(C)(C)[C@H](C(O)C(OC(C)=O)[C@H]2O1)C43C (some centres undefined) | 1.2%
6 | 3.70 | 59% | C=C[C@@]1(C)CC(=O)[C@@]2(O)[C@H](O1)C(OC(=O)N(CC)CC)C(O)[C@H]1C(C)(C)CC[C@H](O)C12C (some centres undefined) | 0.84%
7 | 5.10 | 60% | C=C[C@@]1(C)CC(=O)[C@@]2(O)[C@H](O1)C(OC(=O)OCC)C(O)[C@H]1C(C)(C)CC[C@H](O)C12C (some centres undefined) | 4.01%
8 | – | 5% | CC(=O)OC1C(O)[C@H]2C(C)(C)CC[C@H](O)C2(C)[C@@]2(O)C(=O)C[C@](C)(C3CO3)O[C@H]12 (some centres undefined) | 0.22%
9 | 4.30 | 49% | C=C[C@@]1(C)C[C@H](O)[C@@]2(O)[C@H](O1)C(OC(C)=O)C(O)[C@H]1C(C)(C)CC[C@H](O)C12C (some centres undefined) | 0.97%
10 | – | 1% | C=C[C@@]1(C)CC(=O)[C@@]23OC(=O)O[C@H]4CCC(C)(C)[C@H](C5OC(=O)OC5[C@H]2O1)C43C (some centres undefined) | 0.25%
11 | < 3.70 | 20% | C=C[C@@]1(C)CC(=O)[C@@]2(O)[C@H](O1)C(OC(C)=O)C(OC(C)=O)[C@H]1C(C)(C)CC[C@H](OC(C)=O)C12C (some centres undefined) | 0.47%
12 | – | 0% | CC(=O)OC1C(O)[C@H]2C(C)(C)CC[C@H](O)C2(C)[C@@]23OC(CO)[C@@](C)(CC2=O)O[C@H]13 (some centres undefined) | 0.18%
13 | 3.82 | 52% | C=C[C@@]1(C)CC(=O)[C@@]2(O)[C@H](O1)C(OC=O)C(O)[C@H]1C(C)(C)CC[C@H](O)C12C (some centres undefined) | 0.47%
14 | 4.82 | 67% | C=C[C@@]1(C)CC(=O)[C@@]2(O)[C@H](O1)C(OC(=O)CC)C(O)[C@H]1C(C)(C)CC[C@H](O)C12C (some centres undefined) | 1.07%
15 | 4.70 | 51% | C=C[C@@]1(C)CC(=O)[C@@]2(O)[C@H](O1)C(O)C(O)[C@H]1C(C)(C)CC[C@H](O)C12C (some centres undefined) | 1.37%
16 | < 4.60 | 5% | C=C[C@@]1(C)CC(=O)[C@@]2(O)[C@H](O1)C(OS(=O)(=O)c1ccc(C)cc1)C(O)[C@H]1C(C)(C)CC[C@H](O)C12C (some centres undefined) | 0.16%
17 | 4.00 | 46% | C=C[C@@]1(C)CC(=O)[C@H]2[C@H](O1)C(OC(C)=O)C(O)[C@H]1C(C)(C)CC[C@H](O)C21C (some centres undefined) | 0.84%
18 | 4.00 | 49% | CC[C@@]1(C)CC(=O)[C@@]2(O)[C@H](O1)C(OC(C)=O)C(O)[C@H]1C(C)(C)CC[C@H](O)C12C (some centres undefined) | 0.97%
19 | – | 0% | C=C[C@@]1(C)CC(=O)[C@@]2(O)[C@H](O1)C(OC(C)=O)C(=O)[C@H]1C(C)(C)CCC(=O)C12C (some centres undefined) | 0.17%
20 | – | 1.6% | C=C[C@@]1(C)C[C@@H](O)[C@H]2[C@H](O1)C(O)C(O)[C@H]1C(C)(C)CC[C@H](O)C21C (some centres undefined) | 0.41%
